Screening results as filed in PubChem.
MrgX1 PAM – positive allosteric modulators of MrgX1, primary screen, HEK293 cells, Fluo-4 calcium flux; Mas-related G-protein coupled receptor member X1 (Homo sapiens), Q96LB2; FDSS; active compounds read high; B-score at 10 µM; hit rate 0.63% among 310,000;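 active = plate-corrected calcium response at least 3 library SD above typical, normal starting fluorescence, not activating the receptor alone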;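 note: compound read alongside a low EC10 to EC30 dose of BAM8-22 agonist; peak minus trough fluorescence over baseline measured at the second addition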
Target sequence (Q96LB2 whole entry, looked up): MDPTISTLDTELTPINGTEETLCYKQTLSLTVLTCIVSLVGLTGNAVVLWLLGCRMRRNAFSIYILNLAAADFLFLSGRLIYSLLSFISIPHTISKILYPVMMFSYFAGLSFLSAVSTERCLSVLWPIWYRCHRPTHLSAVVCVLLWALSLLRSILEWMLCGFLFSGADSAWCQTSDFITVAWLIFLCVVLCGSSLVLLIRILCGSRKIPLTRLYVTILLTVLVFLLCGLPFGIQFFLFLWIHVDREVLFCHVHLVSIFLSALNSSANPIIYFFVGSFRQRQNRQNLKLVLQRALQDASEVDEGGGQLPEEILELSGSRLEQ
MrgX1 agonist – agonists of human MrgX1 receptor, primary screen, HEK293 cells, Fluo-4 calcium flux | Mas-related G-protein coupled receptor member X1 (Homo sapiens), Q96LB2 | Fluo-4 calcium fluorescence, agonist mode; active compounds read high | B-score at 10 µM | hit rate 0.44% among 310,000 | AID 588627, 2011;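 active = calcium response B-score plate-corrected fluorescence ratio at least 3 library SD, with starting fluorescence B-score inside 5 SD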
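System – MrgX1-expressing HEK293 cells · Incubation – cells plated overnight, dye loaded 0.5 h 37 °C, 0.5 h room temperature · Technique – kinetic Fluo-4 NW fluorescence of intracellular calcium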
RGS4 block – RGS4 inhibitors, primary screen, cell-based, HEK293 M3R inducible RGS4, calcium flux. Fluo-4 calcium flux; active compounds read high; triggered by carbachol at its EC20. B-score at 10 µM. hit rate 0.45% among 310,000;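 active = B-score, a plate-corrected calcium signal, over three deviations above library mean, with baseline fluorescence within five deviations of library mean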;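 note: RGS4 expression induced by doxycycline in cells with stable M3 receptor; B-score is computed from the integrated fluorescence ratio over baseline after carbachol; higher B-score means a larger calcium signal and so more RGS4 inhibition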
Target sequence (P49798 whole entry, looked up): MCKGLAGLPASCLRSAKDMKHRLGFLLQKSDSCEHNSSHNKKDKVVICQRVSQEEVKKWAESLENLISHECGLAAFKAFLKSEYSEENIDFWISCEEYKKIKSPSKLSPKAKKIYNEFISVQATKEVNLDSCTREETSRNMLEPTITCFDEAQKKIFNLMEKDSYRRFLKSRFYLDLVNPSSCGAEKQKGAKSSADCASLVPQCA
MrgX1 antag – antagonists of human MrgX1 receptor, primary screen, HEK293 cells, Fluo-4 calcium flux; AID 588676, 2011; BAM8-22 antagonism; active compounds read low; Mas-related G-protein coupled receptor member X1 (Homo sapiens), Q96LB2; hit rate 1.3% among 310,000; B-score at 10 µM;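 active = calcium-response B-score plate-corrected more than 3 library SD below zero, starting fluorescence within 5 deviations, no agonist response on first addition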;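 note: peak minus trough fluorescence over baseline after final BAM8-22 challenge near maximal dose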
RGS4 act – RGS4 potentiators or activators, primary screen, cell-based, HEK293 M3R inducible RGS4, calcium flux. carbachol calcium flux Fluo4; active compounds read low. B-score at 10 µM. hit rate 0.92% among 310,000. AID 463111, 2010;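 active = B-score of the integrated calcium signal more than 4 SD below the library mean, with starting fluorescence not abnormally high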;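 note: negative B-score means reduced calcium response which marks RGS4 activation or potentiation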
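Material: M3R-expressing HEK293 line, RGS4 induced by doxycycline | Schedule: Overnight RGS4 induction, 30 min dye load 37 °C, 20 min compound RT | Measured by: Fluo4 fluorescence kinetic imaging of calcium | Read-out: Integrated calcium ratio converted to B score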
* marks the source's active call; other numbers are inactive results; i = inactive; · = no result shown. Most compounds without a hit are left out; they make up all but 3.5% or so of the library.

SMILES | MrgX1 PAM | MrgX1 agonist | RGS4 block | MrgX1 antag | RGS4 act
COC(=O)c1ccccc1CON1C(=O)C(C)(C)N(OCc2ccccc2C(=O)OC)C(=O)C1(C)C | i | i | i | -8.07* | i
CC(C)Cc1ccc(C(C)C(=O)N2CCOCC2)cc1 (stereo not given) | i | i | i | i | i
CC(C)N1CCN(c2ccc(S(=O)(=O)N3CCOCC3)cn2)CC1 | i | i | i | i | i
COc1cc(Br)cc(Br)c1OCC(=O)N/N=C/c1c(C)n(C)n(-c2ccccc2)c1=O | i | i | i | i | i
O=C(CCNC(=O)N1CC(=O)Nc2ccccc21)Nc1ccc(F)c(Cl)c1 | i | i | i | i | i
Cc1noc(C)c1COc1ccc(C(=O)OCC(=O)NC2CCCCC2C)cc1 (stereo not given) | i | i | · | i | ·
CCCCN(CCCC)c1ccc(C(=O)c2ccccc2C(=O)O)c(O)c1 | i | 42* | i | i | i
Cc1ccc(S(=O)(=O)N2CCC(=O)N(C(COCc3ccc(Cl)c(Cl)c3)Cc3ccccc3)CC2)cc1 (stereo not given) | i | i | i | -6.13* | i
O=C1/C(=C\c2ccco2)CCC/C1=C\c1ccco1 | 7.56* | i | i | i | i
Clc1ccc(CN2CCc3c([nH]c4ccccc34)C2)cc1Cl | i | i | i | -4.64* | i
COc1cccc(N(C(=O)CNC(=O)c2ccco2)C(C(=O)NC2CCCC2)c2ccco2)c1 (stereo not given) | i | i | i | i | i
CCCN1CCc2c(sc(NC(=S)NC(=O)c3ccccc3)c2C#N)C1 | i | 79.6* | i | i | i
CCc1cc2c3c(c(=O)oc2cc1OC(C)C(=O)O)CCCC3 (stereo not given) | i | i | i | i | i
O=[N+]([O-])c1cc(Br)c(Nc2ccccc2)c([N+](=O)[O-])c1 | 6.55* | i | i | i | i
O=C(CN1C(=O)c2cccnc2Oc2ccc(Cl)cc21)NC1CCCC1 | i | i | i | i | i
Cc1nn(-c2ccccc2)c(Cl)c1/C=N/NC(=O)c1ccc(NS(=O)(=O)c2cccs2)cc1 | 11* | i | i | i | i
CC(=O)Oc1c(S(=O)(=O)c2ccc(C)cc2)c(C)nn1C(C)(C)C | i | i | i | i | i
CCOc1ncccc1C(=O)Nc1cccc(C(=O)Nc2cccc(S(=O)(=O)CCO)c2)c1 | i | i | i | -5.27* | i
COc1ccc(-c2csc(N=C(N)N)n2)cc1 | i | i | i | i | i
O=C(Nc1nnc(-c2ccc3c(c2)CCCC3)o1)c1ccccc1Cl | i | i | i | i | i
O=C(CCCCCCCCC(=O)N/N=C/c1ccco1)N/N=C/c1ccco1 | i | i | i | -5.68* | i
Cc1cc(NC(=O)c2noc3c2CCc2ccccc2-3)no1 | i | i | i | -7.36* | i
CC1CN(CCn2cnc3c(N)ncnc32)CC(C)O1 (stereo not given) | i | i | i | i | i
Cc1cc(NCc2ccccc2)n2ncc(-c3ccccc3)c2n1 | i | i | i | i | -8.73*
COCCn1cc(C(=O)c2cc(Br)ccc2O)cc(C#N)c1=O | i | i | i | i | i
SMILES | MrgX1 PAM | MrgX1 agonist | RGS4 block | MrgX1 antag | RGS4 act
CC1CCc2c(sc3nc(C(C)(C)C)nc(N4CCN(C(=O)CCl)CC4)c23)C1 (stereo not given) | i | i | i | i | -7.6*
CC(C)CNC(=O)/C(C#N)=C1\N=C(NC(=O)c2ccco2)c2ccccc21 | i | i | i | -4.77* | i
Cc1ccc(N=C2NC(=O)/C(=C/c3cn(C)c4ccccc34)S2)cc1C | i | i | · | -4.82* | ·
COc1ccccc1N1CCN(C(=O)c2ccc(CS(=O)(=O)c3ccccc3OC)o2)CC1 | i | i | i | i | i
Cc1cc(C)c2c(CN3CCN(Cc4ccccc4)CC3)cc(=O)oc2c1 | i | i | i | i | i
Oc1cccc2c(NC(=S)Nc3ccc(SC(F)F)cc3)cccc12 | i | i | i | -5.31* | i
CC(C)Sc1nc2ncnc(N)c2[nH]1 | i | i | i | i | i
COc1cc(OC)c(C2=NOC(C(=O)O)C2)cc1Cl (stereo not given) | i | i | i | i | i
COc1ccc(N2C(=O)CSC2c2ccc3c(c2)OCO3)c(OC)c1 (stereo not given) | i | i | i | i | i
CCOC(=O)C1CC(c2ccccc2)=NNC1=O (stereo not given) | i | i | i | i | i
CC(Oc1ccc(Cl)cc1)C(=O)NNC(=S)NC(=O)c1ccco1 (stereo not given) | i | 90.2* | i | i | i
C=CCN=C1S/C(=C/c2cccc([N+](=O)[O-])c2)C(=O)N1CC=C | i | i | i | i | i
Cc1cccc[n+]1C1C(c2ccccc2)C(C#N)=C(C(=C=[N-])C#N)NC1(O)C1CC1 (stereo not given) | i | 42.8* | i | i | i
CCCNC(=S)N1CCN(c2nc(C)nc3sc4c(c23)CCCC4)CC1 | i | i | i | i | i
O=C(/C=C/c1ccccc1)CC(O)(c1ccccc1)C(F)(F)C(F)F (stereo not given) | i | i | i | i | -8.9*
Oc1ccccc1N1CCN(c2ncnc3scc(-c4ccc(F)cc4)c23)CC1 | i | i | i | i | i
O=C(Nc1ccccc1F)c1cc(S(=O)(=O)N2CCOCC2)cs1 | i | i | i | i | i
CC(C)Nc1ccc(Nc2ccnc3cc4ccccc4cc23)cc1 | i | i | i | i | -9.9*
CCOc1cc(/C=C2\N=C(SC(C)C(N)=O)N(c3ccc(OC(F)F)cc3)C2=O)ccc1O (stereo not given) | 11.4* | i | i | i | i
Oc1ccc(CCNc2ncnc3ccc(Cl)cc23)cc1 | i | i | i | -5.57* | i
Cc1ccc(C(=O)N2CC(=O)Nc3ccc(F)cc3C2c2ccccc2)cc1 (stereo not given) | i | i | i | i | i
COc1ccc(-c2cn(-c3ccc(OC)cc3)c3[n+]2-c2ccccc2CC3)cc1 | i | i | i | -7.91* | i
N#CCCN(Cc1cccnc1)S(=O)(=O)c1ccc(S(=O)(=O)NC2CCCCC2)cc1 | i | i | i | -5.62* | i
